From ChEMBL document CHEMBL3400039, “Design, synthesis and in vitro cell-based evaluation of the anti-cancer activities of hispolon analogs” (Bioorg Med Chem, 2015)
The source made the active and inactive calls. No cut-off for these calls is given here.

Assays:
[1] = Cytotoxicity against human PC3 cells after 72 hrs by MTT assay; type: functional, cell-based; details: PC-3, 72 h
Procedure, shortened: (§1)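 Cells kept as adherent monolayers in DMEM with 10% FBS, 37°C, 5% CO2. Trypsin-harvested, seeded at 5 × 10^3 cells/well, then exposed to compound at 0.1 to 100 µM for 72 h. MTT (4 mg/ml) added for 4 h, formazan dissolved in DMSO, absorbance read at 570 nm. At least three experiments, each in triplicate; mean±SD.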

[2] = tested on: DU-145; test: Cytotoxicity against human DU145 cells after 72 hrs by MTT assay; type: functional, cell-based; details: DU-145, 72 h; procedure, shortened: as §1
[3] = Cytotoxicity against human HCT116 cells after 72 hrs by MTT assay; type: functional, cell-based; details: HCT-116, 72 h; procedure, shortened: as §1
[4] = Cytotoxicity against human S1 cells after 72 hrs by MTT assay; type: functional, cell-based; details: S1, 72 h; procedure, shortened: as §1
[5] = tested on: MDA-MB-231; test: Cytotoxicity against human MDA-MB-231 cells after 72 hrs by MTT assay; type: functional, cell-based; details: MDA-MB-231, 72 h; procedure, shortened: as §1
[6] = tested on: MDCK; test: Cytotoxicity against MDCK cells after 72 hrs by MTT assay; type: cell-based; details: Canis lupus familiaris; procedure, shortened: as §1
[7] = Cytotoxicity against mouse NIH/3T3 cells after 72 hrs by MTT assay; type: cell-based; details: NIH3T3, 72 h; procedure, shortened: as §1
[8] = tested on: HEK293; test: Cytotoxicity against HEK293 cells expressing pcDNA3.1 after 72 hrs by MTT assay; type: cell-based; details: Homo sapiens, HEK293, 72 h; procedure, shortened: as §1
[9] = tested on: HEK293; test: Cytotoxicity against HEK293 cells expressing ABCB1 after 72 hrs by MTT assay; type: functional, cell-based; details: Homo sapiens, HEK293, 72 h; procedure, shortened: as §1
[10] = tested on: HEK293; test: Resistance index, ratio of IC50 for HEK293 cells expressing ABCB1 to IC50 for HEK293 cells expressing pcDNA3.1; design: species or system Homo sapiens
Procedure, shortened: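 Fold resistance is the IC50 in P-glycoprotein-overexpressing HEK293/ABCB1 cells divided by the IC50 in empty-vector HEK293/pcDNA3.1 cells. IC50s from the 72 h MTT assay; paclitaxel was the positive-control ABCB1 substrate.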

[11] = tested on: PC-3; test: Cytotoxicity against human PC3 cells at 100 uM after 72 hrs by MTT assay; type: functional, cell-based; procedure, shortened: as §1
[12] = tested on: DU-145; test: Cytotoxicity against human DU145 cells at 100 uM after 72 hrs by MTT assay; type: functional, cell-based; procedure, shortened: as §1
[13] = tested on: HCT-116; test: Cytotoxicity against human HCT116 cells at 100 uM after 72 hrs by MTT assay; type: functional, cell-based; procedure, shortened: as §1
[14] = tested on: S1; test: Cytotoxicity against human S1 cells at 100 uM after 72 hrs by MTT assay; type: functional, cell-based; procedure, shortened: as §1
[15] = tested on: MCF7; test: Cytotoxicity against human MCF7 cells at 100 uM after 72 hrs by MTT assay; type: functional, cell-based; procedure, shortened: as §1
[16] = tested on: MDA-MB-231; test: Cytotoxicity against human MDA-MB-231 cells at 100 uM after 72 hrs by MTT assay; type: functional, cell-based; procedure, shortened: as §1
[17] = tested on: MDCK; test: Cytotoxicity against MDCK cells at 100 uM after 72 hrs by MTT assay; type: cell-based, Canis lupus familiaris; details: dog; procedure, shortened: as §1
[18] = Cytotoxicity against mouse NIH/3T3 cells at 100 uM after 72 hrs by MTT assay; type: cell-based; details: nih3t3, 72 h; procedure, shortened: as §1
[19] = tested on: HEK293; test: Cytotoxicity against HEK293 cells expressing pcDNA3.1 at 100 uM after 72 hrs by MTT assay; type: cell-based; details: human, hek293, 72 h; procedure, shortened: as §1
[20] = tested on: MCF7; test: Cytotoxicity against human MCF7 cells after 72 hrs by MTT assay; type: functional, cell-based; details: MCF7, 72 h; procedure, shortened: as §1

Structure (SMILES) | IC50 [1] [µM] | IC50 [2] [µM] | IC50 [3] [µM] | IC50 [4] [µM] | IC50 [5] [µM] | IC50 [6] [µM] | IC50 [7] [µM] | IC50 [8] [µM] | IC50 [9] [µM] | Ratio IC50 [10] | Activity [11] | Activity [12] | Activity [13] | Activity [14] | Activity [15] | Activity [16] | Activity [17] | Activity [18] | Activity [19] | IC50 [20] [µM]
COc1ccc(/C=C/C(=O)CC(C)=O)cc1 | 15.8 | 9.1 | 11.9 | 44.6 | 25 | 41.6 | 48.2 | 18.7 | 16.3 | 0.9 |  |  |  |  |  |  |  |  |  | 
Cc1cc(CCc2ccc(O)cc2)[nH]n1 |  |  |  |  |  |  |  |  |  |  | inactive | inactive | inactive | inactive | inactive | inactive | Non-toxic | Non-toxic | Non-toxic | 
COc1cc(CCc2cc(C)no2)ccc1O |  |  |  |  |  |  |  |  |  |  | inactive | inactive | inactive | inactive | inactive | inactive | Non-toxic | Non-toxic | Non-toxic | 
COc1cc(/C=C/c2cc(C)[nH]n2)ccc1O | 16.5 | 32.2 | 78.8 | 29.4 | 67 | 35.4 | 66.3 | 47.7 | 45.2 | 0.9 |  |  |  |  |  |  |  |  |  | 
Cc1cc(CCc2ccc(O)cc2)on1 |  |  |  |  |  |  |  |  |  |  | inactive | inactive | inactive | inactive | inactive | inactive | Non-toxic | Non-toxic | Non-toxic | 
Cc1cc(/C=C/c2ccc(O)cc2)on1 | 50.2 | 67.2 | 67.9 | 44.2 | 55.5 | 58.3 | 88.5 |  |  | 1 |  |  |  |  |  |  |  |  |  | 
COc1ccc(CCC(=O)CC(C)=O)cc1 |  |  |  |  |  |  |  |  |  |  | inactive | inactive | inactive | inactive | inactive | inactive | Non-toxic | Non-toxic | Non-toxic | 
CC(=O)CC(=O)CCc1ccc(O)cc1 |  |  |  |  |  |  |  |  |  |  | inactive | inactive | inactive | inactive | inactive | inactive | Non-toxic | Non-toxic | Non-toxic | 
COc1ccc(/C=C/C(=O)CC(C)=O)cc1OC | 8.9 | 8.2 | 4.7 | 9.3 | 43.1 | 9.9 | 18.1 | 8.2 | 10.6 | 1.3 |  |  |  |  |  |  |  |  |  | 10.6
COc1cc(/C=C/c2cc(C)no2)ccc1O | 20.9 | 28.9 | 33.4 | 50.5 | 34.6 | 29.8 | > 100 | 36.2 | 41.3 | 1.1 |  |  |  |  |  |  |  |  |  | 
COc1ccc(CCC(=O)CC(C)=O)cc1OC |  |  |  |  |  |  |  |  |  |  | inactive | inactive | inactive | inactive | inactive | inactive | Non-toxic | Non-toxic | Non-toxic | 
COc1ccc(/C=C/c2cc(C)n[nH]2)cc1OC | 12.6 | 18.5 | 51.3 | 22.4 | 38.8 | 54.1 | 68.4 |  | 33.2 | 1.4 |  |  |  |  |  |  |  |  |  | 
COc1ccc(/C=C/c2cc(C)n[nH]2)cc1 | 8.9 |  | 9.4 | 8.4 | 10.7 |  | 19.9 | 12.9 | 16.5 | 1.3 |  |  |  |  |  |  |  |  |  | 9.7
COc1ccc(CCc2cc(C)n[nH]2)cc1 |  |  |  |  |  |  |  |  |  |  | inactive | inactive | inactive | inactive | inactive | inactive | Non-toxic | Non-toxic | Non-toxic | 
CC(=O)CC(=O)/C=C/c1ccc(O)cc1 | 20.2 | 8.8 | 36.5 | 10.6 | 6.8 | 30.6 | 18.9 |  | 11.6 | 1.1 |  |  |  |  |  |  |  |  |  | 
Cc1cc(/C=C/c2ccc(O)cc2)[nH]n1 | 48.1 |  | 38.8 | 32.9 | 23.2 | 80 | 59.2 | 77.4 | 68.9 | 0.9 |  |  |  |  |  |  |  |  |  | 
CC(=O)O[C@H]1C(=O)[C@@]2(C)[C@H]([C@H](OC(=O)c3ccccc3)[C@]3(O)C[C@H](OC(=O)[C@H](O)[C@@H](NC(=O)c4ccccc4)c4ccccc4)C(C)=C1C3(C)C)[C@]1(OC(C)=O)CO[C@@H]1C[C@@H]2O [PACLITAXEL] |  |  |  |  |  |  |  | 0.04 | 0.36 | 9 |  |  |  |  |  |  |  |  |  | 
Cc1cc(/C=C/c2ccc(O)c(O)c2)[nH]n1 | 23.2 | 33.1 |  | 55.3 |  | > 100 | 88.4 | 29.7 | 39.4 | 1.3 |  |  |  |  |  |  |  |  |  | 
COc1ccc(CCc2cc(C)no2)cc1 |  |  |  |  |  |  |  |  |  |  | inactive | inactive | inactive | inactive | inactive | inactive | Non-toxic | Non-toxic | Non-toxic | 
COc1ccc(/C=C/c2cc(C)no2)cc1OC | > 100 | > 100 | 87.4 | > 100 |  | 44.7 | 93.2 | 63.2 | 77.8 | 1.2 |  |  |  |  |  |  |  |  |  | > 100
CC(=O)/C=C(O)/C=C/c1ccc(O)c(O)c1 [HISPOLON] | 12.9 | 28.6 | 5.2 | 8.4 | 32.2 | 36.2 | 51.2 | 7.3 | 9.6 | 1.3 |  |  |  |  |  |  |  |  |  | 7.9
COc1ccc(/C=C/c2cc(C)no2)cc1 | > 100 | > 100 | 22.4 | 76.4 |  | 70.2 | > 100 | 58.3 | 66.3 | 1.1 |  |  |  |  |  |  |  |  |  | > 100
COc1ccc(CCc2cc(C)n[nH]2)cc1OC |  |  |  |  |  |  |  |  |  |  | inactive | inactive | inactive | inactive | inactive | inactive | Non-toxic | Non-toxic | Non-toxic | 
COc1ccc(CCc2cc(C)no2)cc1OC |  |  |  |  |  |  |  |  |  |  | inactive | inactive | inactive | inactive | inactive | inactive | Non-toxic | Non-toxic | Non-toxic | 
Cc1cc(/C=C/c2ccc(O)c(O)c2)on1 | 3.3 | 10.5 | 5.3 | 7.9 | 8.9 |  | 26.2 | 13 | 11.8 | 0.9 |  |  |  |  |  |  |  |  |  | 6.3
COc1cc(CCc2cc(C)n[nH]2)ccc1O |  |  |  |  |  |  |  |  |  |  | inactive | inactive | inactive | inactive | inactive | inactive | Non-toxic | Non-toxic | Non-toxic | 
